# According to the M2OR odorant receptor database:
# Experiments:
# Conditions in all cases: stereoisomer not certain
# OR51L1 (Homo sapiens) = target: T1, OR51L1 (Homo sapiens) (UniProt Q8NGJ5)
# T1 sequence (whole entry): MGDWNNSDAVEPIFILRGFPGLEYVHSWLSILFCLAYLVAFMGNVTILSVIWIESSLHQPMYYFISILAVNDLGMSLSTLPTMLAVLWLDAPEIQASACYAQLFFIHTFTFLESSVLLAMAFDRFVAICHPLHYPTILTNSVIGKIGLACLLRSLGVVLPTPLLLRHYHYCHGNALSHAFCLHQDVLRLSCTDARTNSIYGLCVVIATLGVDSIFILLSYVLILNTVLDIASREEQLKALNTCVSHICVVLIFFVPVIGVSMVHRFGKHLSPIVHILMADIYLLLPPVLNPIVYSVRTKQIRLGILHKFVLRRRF
# Summary of the method: (§1)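 Whether a receptor–molecule pair is responsive (active) rests on the original authors' judgment that its measured signal was statistically different from baseline. Pairs without that judgment are non-responsive (inactive). Sources used varied assay methods, commonly transient luciferase assays in mammalian cell lines.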
# OR51F2 (Homo sapiens) = OR51F2 (Homo sapiens) (UniProt Q8NH61)
# OR51F2 (Homo sapiens), sequence (Q8NH61 whole entry): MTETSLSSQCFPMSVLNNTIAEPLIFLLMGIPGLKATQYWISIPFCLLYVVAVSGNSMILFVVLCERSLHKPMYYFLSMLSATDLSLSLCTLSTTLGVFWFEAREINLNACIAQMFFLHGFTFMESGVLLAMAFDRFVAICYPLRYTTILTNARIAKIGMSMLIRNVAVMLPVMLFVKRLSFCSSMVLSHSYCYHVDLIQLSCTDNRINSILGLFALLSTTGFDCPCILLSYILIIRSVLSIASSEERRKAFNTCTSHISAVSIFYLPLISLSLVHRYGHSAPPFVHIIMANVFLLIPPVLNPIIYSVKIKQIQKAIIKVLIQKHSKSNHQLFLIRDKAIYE
# Summary of the method: as §1
# OR51G1 (Homo sapiens) = OR51G1 (Homo sapiens) (UniProt Q8NGK1)
# OR51G1 (Homo sapiens), sequence (Q8NGK1 whole entry): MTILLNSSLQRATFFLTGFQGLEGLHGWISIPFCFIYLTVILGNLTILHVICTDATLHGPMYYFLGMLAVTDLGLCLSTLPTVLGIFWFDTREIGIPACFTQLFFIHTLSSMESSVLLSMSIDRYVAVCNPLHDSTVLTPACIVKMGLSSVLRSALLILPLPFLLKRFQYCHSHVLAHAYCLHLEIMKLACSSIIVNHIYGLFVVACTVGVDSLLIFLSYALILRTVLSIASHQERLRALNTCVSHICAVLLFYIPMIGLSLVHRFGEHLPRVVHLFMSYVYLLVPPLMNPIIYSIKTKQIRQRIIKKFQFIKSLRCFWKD
# Summary of the method: as §1
# OR51G2 (Homo sapiens) = OR51G2 (Homo sapiens) (UniProt Q8NGK0)
# OR51G2 (Homo sapiens), sequence (Q8NGK0 whole entry): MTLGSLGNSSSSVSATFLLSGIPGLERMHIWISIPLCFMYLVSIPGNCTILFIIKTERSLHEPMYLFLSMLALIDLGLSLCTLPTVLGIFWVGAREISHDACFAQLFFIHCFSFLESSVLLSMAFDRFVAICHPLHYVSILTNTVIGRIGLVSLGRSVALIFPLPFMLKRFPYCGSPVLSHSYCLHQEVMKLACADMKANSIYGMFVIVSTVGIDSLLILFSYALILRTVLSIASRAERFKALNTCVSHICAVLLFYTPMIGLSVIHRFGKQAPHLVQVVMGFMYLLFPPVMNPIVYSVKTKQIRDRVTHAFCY
# Summary of the method: as §1
# OR51I1 (Homo sapiens) = OR51I1 (Homo sapiens) (UniProt Q9H343)
# OR51I1 (Homo sapiens), sequence (Q9H343 whole entry): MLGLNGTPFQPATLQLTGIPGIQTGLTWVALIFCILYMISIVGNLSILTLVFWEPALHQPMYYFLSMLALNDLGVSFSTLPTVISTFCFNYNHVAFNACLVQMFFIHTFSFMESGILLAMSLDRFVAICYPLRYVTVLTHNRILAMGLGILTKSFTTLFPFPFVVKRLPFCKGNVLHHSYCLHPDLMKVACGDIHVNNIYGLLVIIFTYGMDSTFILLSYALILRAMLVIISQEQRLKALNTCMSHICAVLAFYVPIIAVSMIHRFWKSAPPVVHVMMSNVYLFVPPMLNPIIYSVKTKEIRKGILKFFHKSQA
# Summary of the method: as §1
# OR51I2 (Homo sapiens) = OR51I2 (Homo sapiens) (UniProt Q9H344)
# OR51I2 (Homo sapiens), sequence (Q9H344 whole entry): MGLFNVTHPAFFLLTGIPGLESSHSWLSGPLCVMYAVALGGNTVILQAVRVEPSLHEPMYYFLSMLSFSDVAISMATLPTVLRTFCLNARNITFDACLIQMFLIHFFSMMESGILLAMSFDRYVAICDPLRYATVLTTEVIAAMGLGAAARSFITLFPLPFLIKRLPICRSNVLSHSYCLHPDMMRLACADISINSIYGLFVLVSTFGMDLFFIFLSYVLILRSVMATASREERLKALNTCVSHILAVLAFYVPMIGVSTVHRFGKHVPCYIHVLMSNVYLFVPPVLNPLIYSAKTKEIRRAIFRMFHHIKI
# Summary of the method: as §1
# OR51J1 (Homo sapiens) = OR51J1 (Homo sapiens) (UniProt Q9H342)
# OR51J1 (Homo sapiens), sequence (Q9H342 whole entry): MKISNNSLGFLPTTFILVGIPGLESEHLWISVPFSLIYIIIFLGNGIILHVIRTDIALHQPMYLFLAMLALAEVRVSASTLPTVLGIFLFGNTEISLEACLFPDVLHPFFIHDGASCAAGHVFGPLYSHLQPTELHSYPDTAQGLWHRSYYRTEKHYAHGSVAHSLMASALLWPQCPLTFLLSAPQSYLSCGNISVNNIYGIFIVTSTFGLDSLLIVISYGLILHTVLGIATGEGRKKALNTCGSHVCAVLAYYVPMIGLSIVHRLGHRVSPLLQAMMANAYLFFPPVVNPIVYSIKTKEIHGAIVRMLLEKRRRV
# Summary of the method: as §1
# OR51M1 (Homo sapiens) = OR51M1 (Homo sapiens) (UniProt Q9H341)
# OR51M1 (Homo sapiens), sequence (Q9H341 whole entry): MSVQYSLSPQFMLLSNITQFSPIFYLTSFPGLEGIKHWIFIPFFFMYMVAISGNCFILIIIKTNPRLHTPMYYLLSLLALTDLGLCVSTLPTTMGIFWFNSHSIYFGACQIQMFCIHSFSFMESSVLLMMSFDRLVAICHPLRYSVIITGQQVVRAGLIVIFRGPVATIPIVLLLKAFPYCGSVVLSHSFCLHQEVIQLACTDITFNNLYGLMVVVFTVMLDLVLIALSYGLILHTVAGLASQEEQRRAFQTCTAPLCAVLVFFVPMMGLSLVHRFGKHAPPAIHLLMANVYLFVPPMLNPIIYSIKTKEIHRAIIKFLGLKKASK
# Summary of the method: as §1
# OR51Q1 (Homo sapiens) = OR51Q1 (Homo sapiens) (UniProt Q8NH59)
# OR51Q1 (Homo sapiens), sequence (Q8NH59 whole entry): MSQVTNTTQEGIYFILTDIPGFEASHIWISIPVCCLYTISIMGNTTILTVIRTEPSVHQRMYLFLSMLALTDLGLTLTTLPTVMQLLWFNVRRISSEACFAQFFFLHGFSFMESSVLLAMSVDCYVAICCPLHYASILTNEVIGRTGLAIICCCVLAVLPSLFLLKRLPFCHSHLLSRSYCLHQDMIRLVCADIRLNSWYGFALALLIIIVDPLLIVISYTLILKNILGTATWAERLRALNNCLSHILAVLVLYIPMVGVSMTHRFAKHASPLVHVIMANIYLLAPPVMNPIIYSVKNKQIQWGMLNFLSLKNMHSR
# Summary of the method: as §1
# OR51S1 (Homo sapiens) = OR51S1 (Homo sapiens) (UniProt Q8NGJ8)
# OR51S1 (Homo sapiens), sequence (Q8NGJ8 whole entry): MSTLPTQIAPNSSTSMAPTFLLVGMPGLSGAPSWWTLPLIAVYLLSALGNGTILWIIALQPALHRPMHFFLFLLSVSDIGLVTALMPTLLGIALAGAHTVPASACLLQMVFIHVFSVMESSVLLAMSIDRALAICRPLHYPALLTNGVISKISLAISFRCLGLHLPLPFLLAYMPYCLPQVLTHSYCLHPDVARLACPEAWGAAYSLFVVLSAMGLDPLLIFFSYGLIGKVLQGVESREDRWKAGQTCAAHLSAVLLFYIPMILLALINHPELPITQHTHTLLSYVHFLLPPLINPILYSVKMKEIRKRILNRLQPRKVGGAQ
# Summary of the method: as §1
# OR51V1 (Homo sapiens) = OR51V1 (Homo sapiens) (UniProt Q9H2C8)
# OR51V1 (Homo sapiens), sequence (Q9H2C8 whole entry): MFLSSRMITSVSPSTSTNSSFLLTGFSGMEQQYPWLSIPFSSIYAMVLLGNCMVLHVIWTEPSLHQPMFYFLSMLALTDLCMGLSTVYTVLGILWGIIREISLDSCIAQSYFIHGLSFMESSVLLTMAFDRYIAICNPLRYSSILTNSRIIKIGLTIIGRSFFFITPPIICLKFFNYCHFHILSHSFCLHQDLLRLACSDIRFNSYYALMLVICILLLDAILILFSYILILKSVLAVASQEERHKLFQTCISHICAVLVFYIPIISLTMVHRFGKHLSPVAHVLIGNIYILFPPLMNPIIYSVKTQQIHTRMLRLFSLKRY
# Summary of the method: as §1
# OR52A1 (Homo sapiens) = OR52A1 (Homo sapiens) (UniProt Q9UKL2)
# OR52A1 (Homo sapiens), sequence (Q9UKL2 whole entry): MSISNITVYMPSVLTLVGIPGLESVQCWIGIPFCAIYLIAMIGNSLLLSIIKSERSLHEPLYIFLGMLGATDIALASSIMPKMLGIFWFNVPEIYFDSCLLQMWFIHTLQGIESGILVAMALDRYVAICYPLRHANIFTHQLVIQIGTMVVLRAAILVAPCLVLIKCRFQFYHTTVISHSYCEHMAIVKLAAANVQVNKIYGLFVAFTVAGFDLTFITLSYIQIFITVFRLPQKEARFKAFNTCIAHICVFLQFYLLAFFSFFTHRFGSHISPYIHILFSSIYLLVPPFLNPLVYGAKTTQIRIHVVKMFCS
# Summary of the method: as §1
# OR52A5 (Homo sapiens) = OR52A5 (Homo sapiens) (UniProt Q9H2C5)
# OR52A5 (Homo sapiens), sequence (Q9H2C5 whole entry): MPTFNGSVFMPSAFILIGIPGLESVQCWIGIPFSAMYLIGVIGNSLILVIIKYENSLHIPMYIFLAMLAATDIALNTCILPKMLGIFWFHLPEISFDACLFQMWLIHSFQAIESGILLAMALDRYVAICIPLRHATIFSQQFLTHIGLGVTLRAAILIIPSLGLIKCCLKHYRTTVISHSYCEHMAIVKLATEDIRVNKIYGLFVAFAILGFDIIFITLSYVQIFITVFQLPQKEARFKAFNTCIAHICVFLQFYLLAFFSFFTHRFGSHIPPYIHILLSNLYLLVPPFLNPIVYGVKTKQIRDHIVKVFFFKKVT
# Summary of the method: as §1
# OR52B2 (Homo sapiens) = OR52B2 (Homo sapiens) (UniProt Q96RD2)
# OR52B2 (Homo sapiens), sequence (Q96RD2 whole entry): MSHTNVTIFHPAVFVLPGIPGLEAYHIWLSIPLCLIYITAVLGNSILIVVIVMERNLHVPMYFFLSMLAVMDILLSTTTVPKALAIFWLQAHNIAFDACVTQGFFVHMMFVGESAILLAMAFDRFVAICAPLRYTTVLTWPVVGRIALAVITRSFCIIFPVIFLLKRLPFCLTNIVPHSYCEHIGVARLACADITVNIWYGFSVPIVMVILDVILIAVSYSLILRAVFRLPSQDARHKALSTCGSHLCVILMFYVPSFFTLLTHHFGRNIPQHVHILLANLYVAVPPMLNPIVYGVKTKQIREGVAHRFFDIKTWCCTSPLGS
# Summary of the method: as §1
# OR52B4 (Homo sapiens) = OR52B4 (Homo sapiens) (UniProt Q8NGK2)
# OR52B4 (Homo sapiens), sequence (Q8NGK2 whole entry): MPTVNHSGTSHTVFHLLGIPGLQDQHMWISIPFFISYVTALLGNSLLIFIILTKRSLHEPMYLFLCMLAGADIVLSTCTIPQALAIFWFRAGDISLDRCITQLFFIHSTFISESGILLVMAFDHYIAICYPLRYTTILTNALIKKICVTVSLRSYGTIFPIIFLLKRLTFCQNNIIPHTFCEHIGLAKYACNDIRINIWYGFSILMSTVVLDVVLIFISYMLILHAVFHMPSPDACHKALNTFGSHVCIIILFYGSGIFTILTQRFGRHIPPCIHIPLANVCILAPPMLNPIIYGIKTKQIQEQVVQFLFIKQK
# Summary of the method: as §1
# OR52B6 (Homo sapiens) = OR52B6 (Homo sapiens) (UniProt Q8NGF0)
# OR52B6 (Homo sapiens), sequence (Q8NGF0 whole entry): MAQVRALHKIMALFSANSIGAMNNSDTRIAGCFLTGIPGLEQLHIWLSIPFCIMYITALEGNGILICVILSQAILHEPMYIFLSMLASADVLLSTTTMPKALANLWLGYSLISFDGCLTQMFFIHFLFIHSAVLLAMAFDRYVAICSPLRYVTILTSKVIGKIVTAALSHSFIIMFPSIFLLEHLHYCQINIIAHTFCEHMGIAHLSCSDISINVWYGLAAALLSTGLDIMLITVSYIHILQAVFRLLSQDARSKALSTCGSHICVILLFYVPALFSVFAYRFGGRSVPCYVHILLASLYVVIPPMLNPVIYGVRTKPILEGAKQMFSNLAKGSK
# Summary of the method: as §1
# OR51F1 (Homo sapiens) = OR51F1 (Homo sapiens) (UniProt A6NGY5)
# Summary of the method: as §1
# OR51H1 (Homo sapiens) = OR51H1 (Homo sapiens) (UniProt Q8NH63)
# Summary of the method: as §1
# OR51T1 (Homo sapiens) = OR51T1 (Homo sapiens) (UniProt Q8NGJ9)
# Summary of the method: as §1
# OR52A4P (Homo sapiens) = OR52A4P (Homo sapiens) (UniProt A6NMU1)
# Summary of the method: as §1
# 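Also: active if original authors judged signal statistically different from baseline.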
smiles,measurement,setting,value
CCC1CCC(=O)O1 (centres undefined),odorant receptor agonist call,OR51L1 (Homo sapiens),inactive
C=CCc1ccccc1,odorant receptor agonist call,OR51L1 (Homo sapiens),inactive
O=c1cc(O)c2ccccc2o1,odorant receptor agonist call,OR51L1 (Homo sapiens),inactive
C=CCOC(=O)Cc1ccccc1,odorant receptor agonist call,OR51F2 (Homo sapiens),inactive
same,odorant receptor agonist call,OR51G1 (Homo sapiens),inactive
same,odorant receptor agonist call,OR51G2 (Homo sapiens),inactive
same,odorant receptor agonist call,OR51I1 (Homo sapiens),inactive
same,odorant receptor agonist call,OR51I2 (Homo sapiens),inactive
same,odorant receptor agonist call,OR51J1 (Homo sapiens),inactive
same,odorant receptor agonist call,OR51L1 (Homo sapiens),active
same,odorant receptor agonist call,OR51M1 (Homo sapiens),inactive
same,odorant receptor agonist call,OR51Q1 (Homo sapiens),inactive
same,odorant receptor agonist call,OR51S1 (Homo sapiens),inactive
same,odorant receptor agonist call,OR51V1 (Homo sapiens),inactive
same,odorant receptor agonist call,OR52A1 (Homo sapiens),inactive
same,odorant receptor agonist call,OR52A5 (Homo sapiens),inactive
same,odorant receptor agonist call,OR52B2 (Homo sapiens),inactive
same,odorant receptor agonist call,OR52B4 (Homo sapiens),inactive
same,odorant receptor agonist call,OR52B6 (Homo sapiens),inactive
Cc1c([N+](=O)[O-])c(C)c([N+](=O)[O-])c(C(C)(C)C)c1[N+](=O)[O-],odorant receptor agonist call,OR51F1 (Homo sapiens),inactive
same,odorant receptor agonist call,OR51F2 (Homo sapiens),inactive
same,odorant receptor agonist call,OR51G1 (Homo sapiens),inactive
same,odorant receptor agonist call,OR51G2 (Homo sapiens),inactive
same,odorant receptor agonist call,OR51H1 (Homo sapiens),inactive
same,odorant receptor agonist call,OR51I1 (Homo sapiens),inactive
same,odorant receptor agonist call,OR51I2 (Homo sapiens),inactive
same,odorant receptor agonist call,OR51J1 (Homo sapiens),inactive
same,odorant receptor agonist call,OR51L1 (Homo sapiens),inactive
same,odorant receptor agonist call,OR51M1 (Homo sapiens),inactive
same,odorant receptor agonist call,OR51Q1 (Homo sapiens),inactive
same,odorant receptor agonist call,OR51S1 (Homo sapiens),inactive
same,odorant receptor agonist call,OR51T1 (Homo sapiens),inactive
same,odorant receptor agonist call,OR51V1 (Homo sapiens),inactive
same,odorant receptor agonist call,OR52A1 (Homo sapiens),inactive
same,odorant receptor agonist call,OR52A4P (Homo sapiens),inactive
same,odorant receptor agonist call,OR52A5 (Homo sapiens),inactive
same,odorant receptor agonist call,OR52B2 (Homo sapiens),inactive
same,odorant receptor agonist call,OR52B4 (Homo sapiens),inactive
same,odorant receptor agonist call,OR52B6 (Homo sapiens),inactive
